According to ChEMBL document CHEMBL3232759, “Hepatoprotective effects of triterpenoids from Ganoderma cochlear” (J Nat Prod, 2014):

How the values were obtained:
HepG2 [1] = assay: Hepatoprotective activity against H2O2-induced human HepG2 cells assessed as reduction in ALT level at 4.60 uM after 24 hrs (reference value: 23.22 +/- 1.22 U/L); format: functional
Outline: (§1)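 HepG2 cells in log phase seeded at 1 × 10^4 cells/well and held 24 h at 37 °C. Exposed to 3.2 mM H2O2 for 2 h at 37 °C, then to test compound in medium with DMSO for 24 h. ALT or AST read directly in the supernatant. Controls: DMSO-only cells and H2O2-only model. Test concentrations kept within each compound's MTT-determined maximum nontoxic level. Mean ± SD, n = 3; paired-sample test.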

HepG2 [2] = assay: Hepatoprotective activity against H2O2-induced human HepG2 cells assessed as reduction in ALT level at 9.20 uM after 24 hrs (reference value: 23.22 +/- 1.22 U/L); format: functional; outline: as §1
HepG2 [3] = assay: Hepatoprotective activity against H2O2-induced human HepG2 cells assessed as reduction in ALT level at 18.40 uM after 24 hrs (reference value: 23.22 +/- 1.22 U/L); format: functional; outline: as §1
HepG2 [4] = assay: Hepatoprotective activity against H2O2-induced human HepG2 cells assessed as reduction in AST level at 4.60 uM after 24 hrs (reference value: 32.36 +/- 0.79 U/L); format: functional; outline: as §1
HepG2 [5] = assay: Hepatoprotective activity against H2O2-induced human HepG2 cells assessed as reduction in AST level at 9.20 uM after 24 hrs (reference value: 32.36 +/- 0.79 U/L); format: functional; outline: as §1
HepG2 [6] = assay: Hepatoprotective activity against H2O2-induced human HepG2 cells assessed as reduction in AST level at 18.40 uM after 24 hrs (reference value: 32.36 +/- 0.79 U/L); format: functional; outline: as §1
[7] = Cytotoxicity against human HepG2 cells after 96 hrs by MTT assay; format: cell-based; settings: read-out: MTD
Outline: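 HepG2 cells seeded at 1 × 10^4 cells/well in MEM + 10% FBS, 24 h at 37 °C. Compounds diluted from DMSO stocks into MEM with 2% FBS (6.25, 12.5, 25, 50, 100, 200, 400 μM), DMSO kept below 1% (v/v). Added to monolayer; MTT read at OD570 after 96 h. % inhibition vs DMSO control; maximum nontoxic concentration determined.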

HepG2 [8] = assay: Hepatoprotective activity against H2O2-induced human HepG2 cells assessed as reduction in ALT level at 14.98 uM after 24 hrs (reference value: 23.22 +/- 1.22 U/L); format: functional; outline: as §1
HepG2 [9] = assay: Hepatoprotective activity against H2O2-induced human HepG2 cells assessed as reduction in ALT level at 29.95 uM after 24 hrs (reference value: 23.22 +/- 1.22 U/L); format: functional; outline: as §1
HepG2 [10] = assay: Hepatoprotective activity against H2O2-induced human HepG2 cells assessed as reduction in ALT level at 59.90 uM after 24 hrs (reference value: 23.22 +/- 1.22 U/L); format: functional; outline: as §1
HepG2 [11] = assay: Hepatoprotective activity against H2O2-induced human HepG2 cells assessed as reduction in AST level at 14.98 uM after 24 hrs (reference value: 32.36 +/- 0.79 U/L); format: functional; outline: as §1
HepG2 [12] = assay: Hepatoprotective activity against H2O2-induced human HepG2 cells assessed as reduction in AST level at 29.95 uM after 24 hrs (reference value: 32.36 +/- 0.79 U/L); format: functional; outline: as §1
HepG2 [13] = assay: Hepatoprotective activity against H2O2-induced human HepG2 cells assessed as reduction in AST level at 59.90 uM after 24 hrs (reference value: 32.36 +/- 0.79 U/L); format: functional; outline: as §1
HepG2 [14] = assay: Hepatoprotective activity against H2O2-induced human HepG2 cells assessed as reduction in ALT level at 16.43 uM after 24 hrs (reference value: 23.22 +/- 1.22 U/L); format: functional; outline: as §1
HepG2 [15] = assay: Hepatoprotective activity against H2O2-induced human HepG2 cells assessed as reduction in ALT level at 32.85 uM after 24 hrs (reference value: 23.22 +/- 1.22 U/L); format: functional; outline: as §1
HepG2 [16] = assay: Hepatoprotective activity against H2O2-induced human HepG2 cells assessed as reduction in ALT level at 65.70 uM after 24 hrs (reference value: 23.22 +/- 1.22 U/L); format: functional; outline: as §1
HepG2 [17] = assay: Hepatoprotective activity against H2O2-induced human HepG2 cells assessed as reduction in AST level at 16.43 uM after 24 hrs (reference value: 32.36 +/- 0.79 U/L); format: functional; outline: as §1
HepG2 [18] = assay: Hepatoprotective activity against H2O2-induced human HepG2 cells assessed as reduction in AST level at 32.85 uM after 24 hrs (reference value: 32.36 +/- 0.79 U/L); format: functional; outline: as §1
HepG2 [19] = assay: Hepatoprotective activity against H2O2-induced human HepG2 cells assessed as reduction in AST level at 65.70 uM after 24 hrs (reference value: 32.36 +/- 0.79 U/L); format: functional; outline: as §1
HepG2 [20] = assay: Hepatoprotective activity against H2O2-induced human HepG2 cells assessed as reduction in ALT level at 3.88 uM after 24 hrs (reference value: 23.22 +/- 1.22 U/L); format: functional; outline: as §1
HepG2 [21] = assay: Hepatoprotective activity against H2O2-induced human HepG2 cells assessed as reduction in ALT level at 7.75 uM after 24 hrs (reference value: 23.22 +/- 1.22 U/L); format: functional; outline: as §1
HepG2 [22] = assay: Hepatoprotective activity against H2O2-induced human HepG2 cells assessed as reduction in ALT level at 15.5 uM after 24 hrs (reference value: 23.22 +/- 1.22 U/L); format: functional; outline: as §1
HepG2 [23] = assay: Hepatoprotective activity against H2O2-induced human HepG2 cells assessed as reduction in AST level at 3.88 uM after 24 hrs (reference value: 32.36 +/- 0.79 U/L); format: functional; outline: as §1
HepG2 [24] = assay: Hepatoprotective activity against H2O2-induced human HepG2 cells assessed as reduction in AST level at 7.75 uM after 24 hrs (reference value: 32.36 +/- 0.79 U/L); format: functional; outline: as §1
HepG2 [25] = assay: Hepatoprotective activity against H2O2-induced human HepG2 cells assessed as reduction in AST level at 15.5 uM after 24 hrs (reference value: 32.36 +/- 0.79 U/L); format: functional; outline: as §1

C=C(C)[C@@H]1C[C@H](O)C2=C(C(=O)C[C@]3(C)[C@@H]([C@H](C)CCC(=O)O)CC[C@@]23C)[C@@]1(C)CCC(=O)O
Activity (HepG2 [1]): 19.61 U/L | Activity (HepG2 [2]): 20.2 U/L | Activity (HepG2 [3]): 20.84 U/L | Activity (HepG2 [4]): 30.38 U/L | Activity (HepG2 [5]): 23.8 U/L | Activity (HepG2 [6]): 20.66 U/L | MNTC at 96 h [7]: 65.7 µM

C=C(C)[C@@H]1C[C@H](O)C2=C(C(=O)C[C@]3(C)[C@@H]([C@H](C)CCC(=O)OC)CC[C@@]23C)[C@@]1(C)CCC(=O)O
MNTC at 96 h [7]: 15.5 µM

CC(C)=CC[C@H](O)[C@@H](C)[C@H]1CC[C@@]2(C)C3=CC[C@H]4C(C)(C)[C@@H](O)CC[C@]4(C)C3=CC[C@]12C
MNTC at 96 h [7]: 150 µM

C=C(C)[C@@H]1C[C@@H]2O[C@@]1(CCC(=O)O)CC1=C2[C@]2(C)CC[C@H]([C@H](C)CCC(=O)OC)[C@@]2(C)CC1=O
MNTC at 96 h [7]: 74.6 µM

C=C(C)[C@@H]1C[C@H](O)C2=C(C(=O)C[C@]3(C)[C@@H]([C@H](C)CCC(=O)OC)CC[C@@]23C)[C@@]1(C)CCC(=O)OC
Activity (HepG2 [8]): 19.32 U/L | Activity (HepG2 [9]): 18.51 U/L | Activity (HepG2 [10]): 17.81 U/L | Activity (HepG2 [11]): 28.28 U/L | Activity (HepG2 [12]): 26.77 U/L | Activity (HepG2 [13]): 22.11 U/L | MNTC at 96 h [7]: 59.9 µM

C[C@H]1C(=O)CC[C@@H]2[C@]1(C)CC[C@H]1[C@@]2(C)CC[C@@]2(C)[C@@H]3CC(C)(C)CC[C@]3(C)CC[C@]12C [FRIEDELINE]
Activity (HepG2 [14]): 18.92 U/L | Activity (HepG2 [15]): 18.27 U/L | Activity (HepG2 [16]): 16.06 U/L | Activity (HepG2 [17]): 29.45 U/L | Activity (HepG2 [18]): 25.43 U/L | Activity (HepG2 [19]): 19.09 U/L | MNTC at 96 h [7]: 15 µM

C=C(C)[C@@H]1C[C@H](O)C2=C(C(=O)C[C@]3(C)[C@@H]([C@H](C)CCC(=O)O)CC[C@@]23C)[C@@]1(C)CCC(=O)OC
Activity (HepG2 [20]): 21.01 U/L | Activity (HepG2 [21]): 19.32 U/L | Activity (HepG2 [22]): 19.73 U/L | Activity (HepG2 [23]): 28.23 U/L | Activity (HepG2 [24]): 26.54 U/L | Activity (HepG2 [25]): 26.19 U/L | MNTC at 96 h [7]: 18.4 µM
